The target of experiment [1] is T1, Intracellular chorismate mutase (Mycobacterium tuberculosis) (UniProt P9WIC1).
T1 sequence (whole entry): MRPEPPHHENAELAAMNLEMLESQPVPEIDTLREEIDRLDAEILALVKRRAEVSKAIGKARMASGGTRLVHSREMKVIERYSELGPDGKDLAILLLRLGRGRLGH
Description: Inhibition of Mycobacterium tuberculosis chorismate mutase at 50 uM using chorismate substrate by spectrophotometry. In outline: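 His-tagged MtCM expressed in E. coli BL21(DE3) and purified by Ni-NTA. Started with 180 pmol enzyme, 5 min at 37 °C, stopped with 1 N HCl. Prephenate formation read at A274 against no-enzyme blanks. % inhibition = 100 − residual activity.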

Experiment [2] deals with T2, Intracellular chorismate mutase (Mycobacterium tuberculosis, UniProt P9WIC1).
T2 sequence (P9WIC1 whole entry): T1 sequence (whole entry)
In words: Inhibition of Mycobacterium tuberculosis chorismate mutase using chorismate substrate in dose response study by spectrophotometry.

This is an account of results in ChEMBL document CHEMBL2069283, “C-N bond formation under Cu-catalysis: synthesis and in vitro evaluation of N-aryl substituted thieno[2,3-d]pyrimidin-4(3H)-ones against chorismate mutase” (Bioorg Med Chem, 2012).

Broadly, the inhibition is the share of the control response that was lost under treatment. High values mean a strong effect, low ones a weak effect. As a reminder, the IC50 is the midpoint of a concentration-inhibition curve.

In the case of `O=Cc1cccc(-n2cnc3sc4c(c3c2=O)CCCC4)c1`, the inhibition in experiment [1] came to 45.3%. On to `O=C(c1ccccc1I)N1CCc2c(sc3ncn(-c4ccccc4)c(=O)c23)C1`, for which the inhibition in experiment [1] amounted to 12.6%. The compound `O=c1c2c3c(sc2ncn1-c1ccc(F)cc1)CCCC3` displayed an inhibition in experiment [1] of 12.8%.

Compound `O=c1c2c3c(sc2ncn1-c1ccccc1)CCCC3` yielded an inhibition in experiment [1] of 35.6%.

`COc1cccc(-n2cnc3sc4c(c3c2=O)CCCC4)c1` showed an inhibition in experiment [1] of 47%. The compound also had a half-inhibitory concentration (IC50) in experiment [2] of 19.8 µM. In experiment [1], `CC(C)(C)OC(=O)N1CCc2c(sc3ncn(-c4ccccc4)c(=O)c23)C1` registered an inhibition of 37.2%. Same read-out and setting: the value for `O=c1c2c3c(sc2ncn1-c1cccc(Cl)c1)CCCC3` was 42.5%. On to `Cc1csc2ncn(-c3ccc(F)cc3)c(=O)c12`, for which the inhibition in experiment [1] came out at 17.7%.

In experiment [2], `COc1cc(CCNc2c([N+](=O)[O-])cc(C(=O)O)cc2S(N)(=O)=O)cc(OC)c1` showed a 50% inhibitory concentration (IC50) below 10 µM. In the case of `O=c1c2c3c(sc2ncn1-c1ccc2ccccc2c1)CCCC3`, in experiment [1], the inhibition worked out at 33%. On the same count and under the same terms, the same measure for `O=c1c2c3c(sc2ncn1-c1ccccc1)CNCC3`: 36.2%.

In turn, `CC(C)(C)OC(=O)N1CCc2c(sc3ncn(-c4cccc(C=O)c4)c(=O)c23)C1` showed an inhibition in experiment [1] of 49.9%. The compound also registered an IC50 in experiment [2] of 23.9 µM.

The compound `O=c1c2c3c(sc2ncn1-c1ccc(F)cc1)CCCCC3` displayed an inhibition in experiment [1] of 14.6%. Compound `O=c1c2c3c(sc2ncn1-c1ccccc1)CCCCC3` showed an inhibition in experiment [1] of 13%.
